The source made the active and inactive calls. No cut-off for these calls is given here.
What was measured:
[1] = tested on: DU-145; test: Antiproliferative activity against human DU145 cells after 72 hrs by MTS assay; format: functional, cell-based; details: DU-145, 72 h
Procedure, shortened: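 DU-145 cells passaged 24 h before dosing and exposed 72 h; compounds from 10 mM DMSO stocks; controls given media with 0.1% DMSO; 37°C, 5% CO2. Viability read by MTS assay, with Trypan Blue staining also used. IC50 from the average of two experiments, each run in triplicate.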

[2] = biological target: Histone deacetylase 1 (Homo sapiens, UniProt Q13547); test: Inhibition of HDAC1 in human HeLa cell nuclear extract using Fluor de Lys as substrate after 15 mins by fluorometric analysis
Chain of Histone deacetylase 1 (Q13547 whole entry): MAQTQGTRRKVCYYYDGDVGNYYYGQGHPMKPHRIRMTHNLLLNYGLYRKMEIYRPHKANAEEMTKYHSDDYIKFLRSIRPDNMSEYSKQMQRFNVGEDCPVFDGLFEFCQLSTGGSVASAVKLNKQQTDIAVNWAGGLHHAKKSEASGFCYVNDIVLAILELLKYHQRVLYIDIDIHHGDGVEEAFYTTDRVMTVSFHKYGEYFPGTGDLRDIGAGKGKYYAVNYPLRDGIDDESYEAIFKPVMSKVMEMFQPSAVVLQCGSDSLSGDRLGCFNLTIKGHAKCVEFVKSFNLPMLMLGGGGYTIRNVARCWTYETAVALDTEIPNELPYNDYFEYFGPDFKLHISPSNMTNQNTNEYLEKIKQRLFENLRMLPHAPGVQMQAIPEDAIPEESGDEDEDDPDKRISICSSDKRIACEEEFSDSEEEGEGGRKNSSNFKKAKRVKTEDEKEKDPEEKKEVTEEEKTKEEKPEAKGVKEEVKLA

[3] = tested on: MCF7; test: Antiproliferative activity against human MCF7 cells after 72 hrs by MTS assay; format: functional, cell-based; details: MCF7, 72 h
[4] = biological target: DNA topoisomerase 2-alpha (Homo sapiens) (UniProt P11388); test: Inhibition of Topoisomerase 2 assessed as kinetoplast DNA decatenation at 50 uM after 10 mins by electrophoretic analysis
Chain of DNA topoisomerase 2-alpha (Homo sapiens) (P11388 whole entry): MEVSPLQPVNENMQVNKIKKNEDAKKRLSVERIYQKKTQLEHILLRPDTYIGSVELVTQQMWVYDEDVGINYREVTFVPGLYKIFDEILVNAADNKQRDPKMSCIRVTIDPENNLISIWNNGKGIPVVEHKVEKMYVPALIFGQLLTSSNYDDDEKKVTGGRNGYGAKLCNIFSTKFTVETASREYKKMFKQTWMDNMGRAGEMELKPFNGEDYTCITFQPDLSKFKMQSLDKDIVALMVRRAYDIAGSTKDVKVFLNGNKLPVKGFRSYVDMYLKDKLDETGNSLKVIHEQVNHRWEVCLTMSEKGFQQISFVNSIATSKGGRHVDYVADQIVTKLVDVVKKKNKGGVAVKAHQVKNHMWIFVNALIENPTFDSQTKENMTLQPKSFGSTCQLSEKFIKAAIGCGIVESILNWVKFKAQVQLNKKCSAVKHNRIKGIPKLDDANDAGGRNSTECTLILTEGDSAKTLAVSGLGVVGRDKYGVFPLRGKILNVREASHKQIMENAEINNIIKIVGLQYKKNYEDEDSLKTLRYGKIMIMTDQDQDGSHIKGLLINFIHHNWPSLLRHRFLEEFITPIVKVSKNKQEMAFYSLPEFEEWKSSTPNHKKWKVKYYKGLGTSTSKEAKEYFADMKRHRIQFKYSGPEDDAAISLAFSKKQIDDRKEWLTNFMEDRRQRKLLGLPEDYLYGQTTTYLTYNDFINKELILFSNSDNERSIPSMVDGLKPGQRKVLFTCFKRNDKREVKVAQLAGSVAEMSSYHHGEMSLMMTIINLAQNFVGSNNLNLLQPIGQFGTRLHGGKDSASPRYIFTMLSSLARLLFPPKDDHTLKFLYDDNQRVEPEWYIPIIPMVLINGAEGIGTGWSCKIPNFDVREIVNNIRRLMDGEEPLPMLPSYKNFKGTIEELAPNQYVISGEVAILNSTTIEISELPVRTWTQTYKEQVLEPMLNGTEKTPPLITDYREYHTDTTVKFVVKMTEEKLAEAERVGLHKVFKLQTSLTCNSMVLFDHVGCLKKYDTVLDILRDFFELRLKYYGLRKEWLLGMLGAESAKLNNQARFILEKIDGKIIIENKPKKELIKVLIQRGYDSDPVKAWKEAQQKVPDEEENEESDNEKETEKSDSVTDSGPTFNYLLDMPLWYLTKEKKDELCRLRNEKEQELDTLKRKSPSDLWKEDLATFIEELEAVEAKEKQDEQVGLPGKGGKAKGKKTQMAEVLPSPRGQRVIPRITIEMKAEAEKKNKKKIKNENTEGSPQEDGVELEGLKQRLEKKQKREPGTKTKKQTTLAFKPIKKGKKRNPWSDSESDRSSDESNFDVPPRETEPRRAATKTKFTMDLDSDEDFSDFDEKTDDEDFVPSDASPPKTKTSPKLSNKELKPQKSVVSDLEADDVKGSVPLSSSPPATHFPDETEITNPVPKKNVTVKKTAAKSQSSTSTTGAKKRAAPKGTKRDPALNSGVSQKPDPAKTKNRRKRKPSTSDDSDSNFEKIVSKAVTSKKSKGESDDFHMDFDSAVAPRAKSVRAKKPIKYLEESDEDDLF

[5] = biological target: Histone deacetylase (HDAC1 and HDAC2) (Homo sapiens, UniProt Q13547+Q92769); test: Inhibition of HDAC1/2 in human HeLa cell nuclear extract using Fluor de Lys as substrate after 15 mins by fluorometric analysis; format: protein assay
[6] = biological target: T1, Protein deacetylase HDAC6 (Homo sapiens, UniProt Q9UBN7); test: Inhibition of HDAC6 in human HeLa cell nuclear extract using Fluor de Lys as substrate after 15 mins by fluorometric analysis
T1 sequence (Q9UBN7 whole entry): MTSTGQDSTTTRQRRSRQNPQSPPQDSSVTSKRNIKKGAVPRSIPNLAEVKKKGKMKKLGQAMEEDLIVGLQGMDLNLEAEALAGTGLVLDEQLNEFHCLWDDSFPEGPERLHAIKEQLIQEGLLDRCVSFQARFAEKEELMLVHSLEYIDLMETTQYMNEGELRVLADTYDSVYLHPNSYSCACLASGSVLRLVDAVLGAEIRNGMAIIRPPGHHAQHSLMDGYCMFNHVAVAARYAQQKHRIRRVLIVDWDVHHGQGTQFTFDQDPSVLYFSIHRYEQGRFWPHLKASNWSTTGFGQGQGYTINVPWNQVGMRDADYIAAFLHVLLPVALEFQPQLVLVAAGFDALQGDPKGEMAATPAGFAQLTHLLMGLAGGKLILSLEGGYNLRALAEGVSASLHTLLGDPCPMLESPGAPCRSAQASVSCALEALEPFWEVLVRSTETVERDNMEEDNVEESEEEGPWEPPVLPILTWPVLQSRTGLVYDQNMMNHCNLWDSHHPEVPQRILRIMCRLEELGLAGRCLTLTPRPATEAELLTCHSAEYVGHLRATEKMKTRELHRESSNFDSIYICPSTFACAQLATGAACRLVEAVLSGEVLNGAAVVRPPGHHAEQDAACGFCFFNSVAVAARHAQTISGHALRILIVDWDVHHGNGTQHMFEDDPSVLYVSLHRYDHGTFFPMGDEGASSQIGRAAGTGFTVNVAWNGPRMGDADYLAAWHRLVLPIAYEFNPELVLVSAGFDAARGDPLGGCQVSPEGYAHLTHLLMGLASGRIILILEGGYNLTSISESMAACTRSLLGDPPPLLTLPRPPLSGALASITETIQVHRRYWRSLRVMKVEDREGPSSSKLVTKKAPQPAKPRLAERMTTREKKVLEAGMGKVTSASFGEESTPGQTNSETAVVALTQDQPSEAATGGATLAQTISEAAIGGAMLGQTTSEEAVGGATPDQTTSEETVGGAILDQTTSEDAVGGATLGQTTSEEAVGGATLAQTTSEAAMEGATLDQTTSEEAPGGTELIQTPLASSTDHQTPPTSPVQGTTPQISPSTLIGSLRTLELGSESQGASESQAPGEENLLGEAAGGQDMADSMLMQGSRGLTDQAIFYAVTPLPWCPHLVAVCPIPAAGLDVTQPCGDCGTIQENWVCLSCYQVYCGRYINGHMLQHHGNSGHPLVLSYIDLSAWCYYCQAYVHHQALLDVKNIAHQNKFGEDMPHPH

[7] = tested on: SK-MES-1; test: Antiproliferative activity against human SKMES1 cells after 72 hrs by MTS assay; format: functional, cell-based; details: SK-MES-1, 72 h
[8] = biological target: T2, Histone deacetylase 8 (Homo sapiens, UniProt Q9BY41); test: Inhibition of HDAC8 in human HeLa cell nuclear extract using Fluor de Lys as substrate after 15 mins by fluorometric analysis
T2 sequence (Q9BY41 whole entry): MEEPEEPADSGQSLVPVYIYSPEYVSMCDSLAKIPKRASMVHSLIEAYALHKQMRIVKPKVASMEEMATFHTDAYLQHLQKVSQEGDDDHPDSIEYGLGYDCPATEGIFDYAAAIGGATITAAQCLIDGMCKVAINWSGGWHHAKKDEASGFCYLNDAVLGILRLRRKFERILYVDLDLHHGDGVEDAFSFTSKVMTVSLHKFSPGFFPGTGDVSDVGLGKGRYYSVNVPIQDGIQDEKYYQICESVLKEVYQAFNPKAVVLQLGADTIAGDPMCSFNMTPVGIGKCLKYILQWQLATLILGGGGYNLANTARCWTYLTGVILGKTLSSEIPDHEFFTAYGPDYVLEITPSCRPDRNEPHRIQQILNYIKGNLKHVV

[9] = Drug uptake in human DU145 cell perinuclear region at 1 uM after 4 hrs by confocal microscopic analysis; format: ADME, cell-based; details: du-145, 4 h
Procedure, shortened: (§1)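 Cells plated on glass coverslips 24 h ahead, then given fresh media with compound at 1 μM for 4 h. After a PBS wash, coverslips were mounted and intracellular distribution imaged by confocal microscopy, excitation 488 nm. Done in DU-145 cells, with A549 lung tumor cells also examined.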

[10] = Drug uptake in human A549 cell nucleus at 1 uM after 4 hrs by confocal microscopic analysis; format: ADME, cell-based; details: a549, 4 h
Procedure, shortened: (§2)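 Cells plated on glass coverslips 24 h beforehand, then incubated in fresh medium with compound at 1 μM for 4 h. Washed with PBS, coverslips mounted and imaged by confocal microscopy at 488 nm excitation. DU-145 (prostate carcinoma) shown in main text; A549 lung tumour cells treated likewise.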

[11] = Drug uptake in human A549 cell perinuclear region at 1 uM after 4 hrs by confocal microscopic analysis; format: ADME, cell-based; details: a549, 4 h; procedure, shortened: as §1
[12] = biological target: DNA topoisomerase 2-alpha (Homo sapiens) (UniProt P11388); test: Inhibition of topoisomerase 2 in human DU145 cells assessed as stabilization of enzyme-DNA cleavage complex at 90 nM after 30 mins by immunoblot analysis; format: cell-based; details: DU-145
[13] = biological target: T3, Histone deacetylase (Homo sapiens) (UniProt Q13547+O15379+Q9UBN7+Q92769+Q9UQL6+Q8WUI4+Q9BY41+Q96DB2+P56524+Q9UKV0+Q969S8); test: Inhibition of HDAC in human DU145 cells assessed as histone H4 acetylation after 24 hrs by Western blot analysis; format: cell-based; details: DU-145
Procedure, shortened: (§3)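 DU-145 cells passaged 24 h before dosing, then exposed 24 h to compound in growth medium (final DMSO 0.1%); controls received 0.1% DMSO. Lysed in RIPA with protease inhibitors at 4°C, cleared at 14,000 × g. Protein quantified against BSA, boiled, transferred to nitrocellulose. Probed for acetyl-H3, acetyl-H4 and p21waf1 with actin loading control; read by near-infrared scanning at 700/800 nm.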

[14] = biological target: T4, Protein deacetylase HDAC6 (Homo sapiens) (UniProt Q9UBN7); test: Inhibition of HDAC6-mediated tubulin acetylation in human DU145 cells at 90 nM after 4 hrs by Western blot analysis; format: cell-based; details: DU-145
T4 sequence (whole entry): T1 sequence (Q9UBN7 whole entry)
Procedure, shortened: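 DU-145 cells passaged 24 h before dosing, then treated 4 h, with no more than 0.1% DMSO including controls. Lysis in RIPA buffer with protease inhibitors, protein quantified against a BSA standard, SDS-PAGE and transfer. Blots probed with rabbit anti-tubulin and mouse anti-acetyl tubulin, read by near-infrared imaging at 700/800 nm.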

[15] = biological target: T3, Histone deacetylase (Homo sapiens); test: Inhibition of HDAC in human DU145 cells assessed as upregulation of p21 expression at 5 times IC50 concentration after 4 hrs by Western blot analysis relative to control; format: cell-based; details: DU-145
Procedure, shortened: (§4)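 Lysed in RIPA with protease inhibitors, cleared 14,000 RPM at 4°C. Immunoblotted, probing acetylated versus total tubulin; p21 also checked. Near-infrared detection at 700/800 nm.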

[16] = biological target: T3, Histone deacetylase (Homo sapiens); test: Inhibition of HDAC in human DU145 cells assessed as upregulation of p21waf1 protein expression at 0.1 uM after 24 hrs by Western blot analysis; format: cell-based; details: DU-145; procedure, shortened: as §3
[17] = Drug uptake in human DU145 cell nucleus at 1 uM after 4 hrs by confocal microscopic analysis; format: ADME, cell-based; details: du-145, 4 h; procedure, shortened: as §2
[18] = biological target: T4, Protein deacetylase HDAC6 (Homo sapiens); test: Inhibition of HDAC6-mediated tubulin acetylation in human DU145 cells at 500 nM after 4 hrs by Western blot analysis; format: cell-based; details: DU-145; procedure, shortened: as §4
[19] = biological target: T3, Histone deacetylase (Homo sapiens); test: Inhibition of HDAC in human DU145 cells assessed as upregulation of p21 expression at IC50 concentration after 4 hrs by Western blot analysis relative to control; format: cell-based; details: DU-145; procedure, shortened: as §4
[20] = biological target: T3, Histone deacetylase (Homo sapiens); test: Inhibition of HDAC in human DU145 cells assessed as histone H3 hyperacetylation at 0.1 to 0.5 uM after 24 hrs by Western blot analysis; format: cell-based; details: DU-145; procedure, shortened: as §3
[21] = biological target: DNA topoisomerase 2-alpha (Homo sapiens) (UniProt P11388); test: Inhibition of topoisomerase 2 in human DU145 cells assessed as stabilization of enzyme-DNA cleavage complex at 90 nM after 72 hrs by immunoblot analysis; format: cell-based; details: DU-145
[22] = Drug uptake in human A549 cell vesicle like body at 1 uM after 4 hrs by confocal microscopic analysis; format: ADME, cell-based; details: a549, 4 h; procedure, shortened: as §2
[23] = biological target: T4, Protein deacetylase HDAC6 (Homo sapiens); details: DU-145, 10 uM
[24] = biological target: DNA topoisomerase 2-alpha (Homo sapiens) (UniProt P11388); test: Inhibition of topoisomerase 2 in human DU145 cells assessed as stabilization of enzyme-DNA cleavage complex at […] after 72 hrs by immunoblot analysis; format: cell-based; details: DU-145
[25] = biological target: DNA topoisomerase 2-alpha (Homo sapiens) (UniProt P11388); test: Inhibition of topoisomerase 2 in human DU145 cells assessed as stabilization of enzyme-DNA cleavage complex at […] after 30 mins by immunoblot analysis; format: cell-based; details: DU-145
[26] = Drug uptake in human DU145 cell vesicle like body at 1 uM after 4 hrs by confocal microscopic analysis; format: ADME, cell-based; details: du-145, 4 h; procedure, shortened: as §2

O=C(CCCCCCC(=O)Nc1ccccc1)NO [VORINOSTAT]
IC50 [1]: 2120 nM

COc1cccc2c1C(=O)c1c(O)c3c(c(O)c1C2=O)C[C@@](O)(C(C)=O)C[C@@H]3O[C@H]1C[C@H](NCc2ccc(-c3cn(CCCCC(=O)NO)nn3)cc2)[C@H](O)[C@H](C)O1
IC50 [2]: 4600 nM | IC50 [3]: 24500 nM | inhibition [4]: Active | IC50 [5]: 89.9 nM | IC50 [6]: 555 nM | IC50 [7]: 15300 nM | IC50 [1]: 5390 nM

COc1cccc2c1C(=O)c1c(O)c3c(c(O)c1C2=O)C[C@@](O)(C(C)=O)C[C@@H]3O[C@H]1C[C@H](NCc2ccc(-c3cn(CCCCCCC(=O)NO)nn3)cc2)[C@H](O)[C@H](C)O1
IC50 [2]: 8 nM | IC50 [3]: 10600 nM | IC50 [8]: 710 nM | inhibition [4]: Active | IC50 [5]: 0.9 nM | IC50 [6]: 20 nM | IC50 [7]: 3310 nM | IC50 [1]: 2920 nM

COc1cccc2c1C(=O)c1c(O)c3c(c(O)c1C2=O)C[C@@](O)(C(C)=O)C[C@@H]3O[C@H]1C[C@H](N)[C@H](O)[C@H](C)O1 [DAUNORUBICIN]
Drug uptake [9]: Active | Drug uptake [10]: Active | Drug uptake [11]: Active | inhibition [12]: Active | IC50 [3]: 950 nM | inhibition [13]: Dose-dependent effect | inhibition [14]: inactive | inhibition [4]: Active | Activity [15]: inactive | IC50 [7]: 170 nM | inhibition [16]: inactive | Drug uptake [17]: Active | inhibition [18]: Active | Activity [19]: inactive | IC50 [1]: 90 nM | inhibition [20]: Active | inhibition [21]: Active

COc1cccc2c1C(=O)c1c(O)c3c(c(O)c1C2=O)C[C@@](O)(C(C)=O)C[C@@H]3O[C@H]1C[C@H](NCc2ccc(-c3cn(CCCCCCCC(=O)NO)nn3)cc2)[C@H](O)[C@H](C)O1
IC50 [2]: 11 nM | IC50 [3]: 14800 nM | IC50 [8]: 379 nM | inhibition [4]: Active | IC50 [5]: 4.2 nM | IC50 [6]: 19 nM | IC50 [7]: 2610 nM | IC50 [1]: 2060 nM

COc1cccc2c1C(=O)c1c(O)c3c(c(O)c1C2=O)C[C@@](O)(C(C)=O)C[C@@H]3O[C@H]1C[C@H](NCc2ccc(-c3cn(CCCCCC(=O)NO)nn3)cc2)[C@H](O)[C@H](C)O1
Drug uptake [22]: Active | IC50 [3]: 13400 nM | IC50 [8]: 4130 nM | inhibition [23]: Active | inhibition [24]: inactive | inhibition [4]: Active | Activity [15]: inactive | inhibition [25]: Active | IC50 [6]: 30 nM | IC50 [7]: 4680 nM | Drug uptake [26]: Active | Activity [19]: inactive | IC50 [1]: 1610 nM

— ChEMBL document CHEMBL2021781, “Dual targeting of histone deacetylase and topoisomerase II with novel bifunctional inhibitors” (J Med Chem, 2012)
